# Assay outcomes as filed in PubChem.
# Only some compounds are listed: those with a hit (about 7.1% of all), similar ones and a draw of the others.
# Lung fibro prol: blocks proliferation of human lung fibroblasts; LL 47 human lung fibroblast viability, ATP luminescence; hits give low values; viability, % at 10 µM; hit rate 1.1% among 85,000; AID 719;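 active = viability at or below 50% in the single dose screen; inactive = viability above 50%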;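 note: compound exposure lasted 72 h before the ATP readout; 100% = median luminescence of untreated cell-only wells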
#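 test system = LL 47 human lung fibroblasts | amount = 1,150 fibroblasts seeded per well | medium = 15% FBS in IMEM | times = overnight cell rest, 72 h compound treatment at 37 °C | measured by = CellTiter-Glo luminescence measuring cellular ATP | read-out = viability percentage against median untreated-cell control | benchmarks = cell-only wells, no compound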
# H69AR inhibit: blocks growth of human H69AR lung tumor cells. H69AR lung tumor viability, ATP luminescence, 72 h; hits give low values. viability, % at 10 µM. hit rate 6% among 85,000. AID 598;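 active = viability at or below 40%; inactive = viability above 40%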;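 note: multidrug resistant small cell line overexpressing MRP-1 efflux transporter; 100% = mean luminescence of untreated control wells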
# HUVEC inhibit: human endothelial cell proliferation inhibition | HUVEC proliferation, CellTiter-Glo luminescence, 72 h; hits give low values | viability, % at 10 µM (by protocol) | AID 648 | hit rate 1.1% among 86,000;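 active = viability at or below 30%; inactive = viability above 30%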;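 note: 100% = median luminescence of DMSO-only cell control wells on each plate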
# Cav32 inh: inhibitors of human Cav3.2 T-type calcium channel | O95180 | Cav3.2-expressing cells, Fluo-4 calcium fluorescence FDSS; hits give low values | B-score at 10 µM | hit rate 4% among 100,000 | AID 449739;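 active = single-dose well whose peak fluorescence ratio is a statistical outlier from its plate by either plate-standardised score or position-corrected B-score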
# HCT116 PTEN-null: PTEN-deleted cell growth suppression | hit rate 1.2% among 140,000 | viability, % at 10 µM | HCT116 PTEN-null viability, CellTiter-Glo, 60 h; hits give low values;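 active = viability at or below a set limit, 4 SD under the median of all tested compounds, cut at about 3.7% in these data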;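 note: PTEN knockout HCT116 line with beta catenin targeted HCT116 as companion control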
# HCT116 bCat-KO: beta-catenin-lacking colon tumor cell growth suppression; hit rate 1.5% among 140,000; viability, % at 10 µM; HCT116 beta-catenin knockout viability, CellTiter-Glo, 60 h; hits give low values;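 active = viability at or under a set limit, the compound median less 4 SD, cut at about 6% in these data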;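 note: 0% = Hyamine 1622 control at 20 µM and 100% = untreated cell control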
# * = called active by the depositor; . = not tested or not shown.
SMILES,Lung fibro prol,H69AR inhibit,HUVEC inhibit,Cav32 inh,HCT116 PTEN-null,HCT116 bCat-KO
COc1cccc(C(=O)N(Cc2ccccc2)Cc2cc3cc4c(cc3[nH]c2=O)OCCO4)c1,93,82,84,-0.67,83,91
O=C(CSc1nnc(NC(=O)C2CC2)s1)NCc1ccco1,.,.,.,.,90,90
Cc1cccc(S(=O)(=O)NCCC(=O)OC(C)C(=O)NC(=O)NC2CCCCC2)c1 (centres undefined),95,108,101,-7.8*,110,97
O=C(CSc1nnc(-c2ccccc2)n1Cc1ccco1)Nc1ccc2c(c1)OCCO2,100,80,97,-1,104,100
c1ccc2[nH]c(CSc3ncnc4c3oc3ccccc34)nc2c1,90,58,88,-3,59,63
COc1ccc(-n2c(COc3ccccc3)nnc2SCC(N)=O)cc1,96,104,92,0.52,105,109
CC(C)(C)OC(=O)N[C@@H](Cc1ccccc1)c1nnc(SCC(=O)O)o1,101,93,98,-0.64,95,99
COc1ccc2[nH]c(C)c(CCNC(=S)Nc3cccc(C)c3)c2c1,.,.,.,.,69,56
CC1CCc2c(sc(NC(=O)CSc3nnc(-c4ccccc4)o3)c2C#N)C1 (centres undefined),.,.,.,.,89,80
Cc1ccc(NC(=O)c2cc(S(=O)(=O)N3CCOCC3)c(Br)s2)cc1,.,.,.,.,78,80
COc1cc(NC(=O)C/C(C)=N/NC(=O)C(OC)c2ccccc2)c(OC)cc1Cl (centres undefined),.,.,.,.,97,99
CCN1CCN(C(=O)CCCn2c(C)c3cnn(-c4ccccc4)c(=O)c3c2C)CC1,102,68,108,2,98,96
CCCNCC1C(Oc2ccc(Cl)cc2)C(=O)N1c1ccccc1C (centres undefined),.,.,.,.,64,70
Cc1nn(Cc2ccc(F)cc2)c(C)c1NC(=O)c1noc2c1CCCCC2,100,97,101,-0.58,81,84
Cn1c2ccccc2c(=O)c2c(=O)n(C3CCCCC3)c(-c3ccco3)nc21,.,.,.,.,3.4*,4.1*
O=c1c2ccccc2nc2n1CCCCN2,101,89,98,0.28,94,94
O=C(COc1ccccc1)NC(NC(=S)Nc1ccccc1O)C(Cl)(Cl)Cl (centres undefined),.,.,.,-7.9*,55,59
Cc1c(-c2nc(N)nc(Nc3ccc(F)cc3)n2)oc2ccccc12,81,21*,59,-0.66,86,85
CC(=O)Nc1ccccc1OCC(=O)NCCc1ccc(Cl)cc1Cl,.,.,.,.,89,89
O=[N+]([O-])c1cccc(C=Nc2cc3c(cc2Br)OCCO3)c1,.,.,.,.,93,94
COc1cc(NC(=O)c2cccc(C)c2)c(Cl)cc1[N+](=O)[O-],.,.,.,.,101,105
O=C(CCn1c(=O)oc2ccccc21)N1CCCCCC1,98,95,99,0.23,92,92
COc1ccc(CCNC(=O)C2CCN(Cc3nc(-c4ccc(Cl)cc4)oc3C)CC2)cc1OC,100,101,84,.,.,.
C=CCSc1nnc(NC(=O)c2cccc(S(=O)(=O)N(C)c3ccccc3)c2)s1,.,.,.,.,94,97
CCCCCCc1cc2cc(-c3nnc(-c4ccccc4OC)o3)c(=O)oc2cc1O,72,3.0*,63,-4.2*,4,12
SMILES,Lung fibro prol,H69AR inhibit,HUVEC inhibit,Cav32 inh,HCT116 PTEN-null,HCT116 bCat-KO
COc1ccc(NC(=O)c2cc(CN3C(=O)c4ccccc4C3=O)ccc2OC)cn1,.,17*,62,-0.89,86,94
Cc1ccc(-c2nc(-c3cccnc3)sc2CC(=O)Nc2ccc3nc(C)sc3c2)cc1,.,.,.,.,69,74
Cc1cnc(Nc2nc3ccccc3o2)nc1C(=O)Nc1cccc(C(F)(F)F)c1,44*,1.3*,45,-6.1*,33,71
CCCNC(=O)c1c(N)n(-c2cc(OC)cc(OC)c2)c2nc3ccccc3nc12,91,51,56,-6.5*,63,56
COc1ccc(Cn2c(SCc3ccc(C)cc3)nc3cc(OC)c(OC)cc3c2=N)cc1Cl,.,.,.,-0.17,1.2*,1.2*
Cc1ccc(S(=O)(=O)N2CCCOC2CNC(=O)C(=O)NCCc2c[nH]c3ccccc23)cc1 (centres undefined),.,.,.,.,54,62
Cc1ccc(S(=O)(=O)Nc2ccc(-c3nnc(SCC#N)n3C)cc2)cc1,94,94,102,0.011,105,107
CCCc1cc(=O)n2[nH]c(C)c(-c3ccccc3)c2n1,103,55,76,0.75,83,89
Cc1ccccc1-n1nnnc1Sc1nnnn1-c1ccccc1,21*,2.7*,28*,0.58,1.3*,2.0*
Cc1ccc(C(=O)c2ccc([N+](=O)[O-])cc2)cc1,105,99,116,-0.38,98,98
c1ccc(C2Nc3ccccc3-c3nc4ccccc4n32)cc1 (centres undefined),92,88,99,-2.1,72,78
CC(C)(NC(=O)N1CCOCC1)c1cccc(C(C)(C)NC(=O)N2CCOCC2)c1,101,105,89,-0.86,.,.
CCCCCCn1c2c(c(=N)c3c1CCC3)CCC2,67,26*,92,-1.5,6,5.2*
Fc1cccc2sc(Nc3nc4cc5c(cc4s3)OCO5)nc12,.,.,.,.,66,66
COc1ccc2nc(-c3ccccc3)[nH]c2c1,88,90,97,0.5,79,72
COc1cc2c(cc1NC(=O)CSc1nnnn1-c1ccccc1)oc1ccccc12,76,19*,57,-0.0056,51,35
CCCN(CC(=O)c1cc(C)n(C)c1C)S(=O)(=O)c1cccc(C(F)(F)F)c1,.,.,.,-4.4*,45,31
CC(SCc1ccccc1)C(=O)N/N=C/c1ccc2c(c1)OCO2 (centres undefined),.,.,.,-6.1*,101,92
CC(Sc1nnc(-c2ccccc2)c(-c2ccccc2)n1)C(=O)N1CCc2ccccc21 (centres undefined),.,.,.,.,66,70
COc1ccc(C(=O)O/N=C/c2c(C(F)(F)F)nn(C)c2SCc2ccccc2Cl)cc1,.,.,.,-4.2,13,4.2*
O=C1C(Cl)=C(NCCCO)C(=O)c2ccccc21,104,7.4*,96,2.1,11,11
Cc1ccc2c(CC(=O)OC(C)C(=O)NCc3ccc4c(c3)OCO4)coc2c1 (centres undefined),100,98,102,-5.1*,102,98
C=CCn1c(SCC(=O)Nc2cc3oc4ccccc4c3cc2OC)nnc1-c1cnccn1,106,64,86,-4.2*,87,86
CCOc1ccc(/C=C/C2=Cc3c(sc(NC(=O)CSc4n[nH]c(N)n4)c3C#N)C(C)(C)C2)cc1,48*,1.8*,3.6*,0.092,20,28
O=[N+]([O-])c1ccc2nc(-c3ccc(Cl)cc3)[nH]c2c1,.,.,.,.,2.7*,8
CCC(=O)NC(c1cccs1)c1cc([N+](=O)[O-])c2cccnc2c1O (centres undefined),.,.,.,.,5,3.0*
Cc1ccc(C)c(N2CCN(C(=O)C3CCN(c4nc(C)cc(C)n4)CC3)CC2)c1,101,92,93,-5.6*,68,75
O=S(=O)(c1cccc(S(=O)(=O)N2CCC(Cc3ccccc3)CC2)c1)N1CCOCC1,103,86,100,-5.9*,76,92
